{
  "source": "ChEMBL document CHEMBL3593206",
  "about": "“SAR Studies of Exosite-Binding Substrate-Selective Inhibitors of A Disintegrin And Metalloprotease 17 (ADAM17) and Application as Selective in Vitro Probes” (J Med Chem, 2015)",
  "key": {"[1]": {"biological_target": "T1, Disintegrin and metalloproteinase domain-containing protein 10 (Homo sapiens) (UniProt O14672)", "T1 sequence (whole entry)": "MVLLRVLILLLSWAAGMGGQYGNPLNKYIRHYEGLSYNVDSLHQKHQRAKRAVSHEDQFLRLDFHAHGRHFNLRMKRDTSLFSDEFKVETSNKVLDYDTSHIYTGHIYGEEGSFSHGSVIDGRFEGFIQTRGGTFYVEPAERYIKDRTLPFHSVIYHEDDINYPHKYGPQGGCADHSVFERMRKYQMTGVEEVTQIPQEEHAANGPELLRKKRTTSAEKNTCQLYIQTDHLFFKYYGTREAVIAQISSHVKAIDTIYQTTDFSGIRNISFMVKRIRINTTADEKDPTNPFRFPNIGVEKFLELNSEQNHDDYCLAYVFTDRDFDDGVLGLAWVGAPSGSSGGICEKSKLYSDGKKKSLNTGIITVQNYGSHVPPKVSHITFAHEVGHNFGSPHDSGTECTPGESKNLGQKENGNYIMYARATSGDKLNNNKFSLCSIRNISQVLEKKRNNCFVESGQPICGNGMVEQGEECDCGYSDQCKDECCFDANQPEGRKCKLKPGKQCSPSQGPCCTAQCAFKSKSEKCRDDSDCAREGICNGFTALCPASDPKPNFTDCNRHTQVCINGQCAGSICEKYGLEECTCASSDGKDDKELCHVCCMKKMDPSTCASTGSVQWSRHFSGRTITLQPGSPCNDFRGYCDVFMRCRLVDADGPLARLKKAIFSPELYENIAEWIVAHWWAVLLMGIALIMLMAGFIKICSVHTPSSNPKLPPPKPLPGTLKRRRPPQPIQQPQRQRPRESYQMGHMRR", "details": "A549, 10 uM"}, "A549": {"test_system": "A549", "assay": "Cytotoxicity against human A549 cells assessed as inhibition of cell viability up to 33 uM after 72 hrs by CellTiter-Glo assay", "format": "cell-based", "details": "a549, 72 h"}, "[2]": {"biological_target": "T2, Disintegrin and metalloproteinase domain-containing protein 17 (Homo sapiens, UniProt P78536)", "T2 sequence (P78536 whole entry, the tested form may be a part)": "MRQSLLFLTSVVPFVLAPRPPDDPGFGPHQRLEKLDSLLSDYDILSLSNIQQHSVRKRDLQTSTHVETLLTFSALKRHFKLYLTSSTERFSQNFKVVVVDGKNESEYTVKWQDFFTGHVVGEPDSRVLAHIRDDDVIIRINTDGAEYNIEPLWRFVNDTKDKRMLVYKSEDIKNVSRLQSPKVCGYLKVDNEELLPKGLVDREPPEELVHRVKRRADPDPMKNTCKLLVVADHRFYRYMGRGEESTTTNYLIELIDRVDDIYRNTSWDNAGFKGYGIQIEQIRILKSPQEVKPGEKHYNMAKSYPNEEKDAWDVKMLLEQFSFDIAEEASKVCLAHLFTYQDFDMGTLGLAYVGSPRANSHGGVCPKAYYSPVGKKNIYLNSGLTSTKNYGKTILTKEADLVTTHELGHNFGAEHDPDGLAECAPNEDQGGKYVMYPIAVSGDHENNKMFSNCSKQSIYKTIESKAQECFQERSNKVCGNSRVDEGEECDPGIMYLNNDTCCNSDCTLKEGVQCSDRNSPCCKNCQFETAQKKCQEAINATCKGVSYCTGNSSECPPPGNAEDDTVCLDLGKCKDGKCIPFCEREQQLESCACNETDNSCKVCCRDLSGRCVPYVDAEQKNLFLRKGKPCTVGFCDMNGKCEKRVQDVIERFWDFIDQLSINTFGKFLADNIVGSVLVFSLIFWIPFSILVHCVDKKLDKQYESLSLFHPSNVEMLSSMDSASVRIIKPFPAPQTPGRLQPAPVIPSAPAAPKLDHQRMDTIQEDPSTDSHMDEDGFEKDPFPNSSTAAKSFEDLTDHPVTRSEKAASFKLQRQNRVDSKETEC", "assay": "Inhibition of ADAM17 (unknown origin) at 100 uM preincubated for 30 mins followed by substrate addition measured every 30 mins for 2 hrs by fluorescence assay relative to control", "in_short": "(§1)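 Enzyme at 30 nM (3× solution) in 10 mM Hepes, 0.001% Brij-35, pH 7.5. Inhibitor series of 10 points, 1:3, from 300 μM, preincubated 30 min at RT. Glycosylated substrate added from a 30 μM 3× solution. Fluorescence (ex 360/em 460 nm) read every 30 min for 2 h. Inhibition taken from hydrolysis rates against substrate-only and substrate-plus-enzyme wells.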"}, "[3]": {"biological_target": "T2, Disintegrin and metalloproteinase domain-containing protein 17", "assay": "Inhibition of ADAM17 in human THP1 cells assessed as inhibition of LPS-stimulated TNFalpha cleavage at 25 uM after 1 hr by AlphaScreen assay relative to control", "format": "cell-based", "details": "THP-1", "in_short": "(§2)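 THP-1 cells grown in RPMI 1640 with 10% FBS and 0.05 mM 2-mercaptoethanol; 3000 cells per well. Compound given in 3% DMSO for 1 h, then LPS added (1 μg/mL final) and cells incubated overnight at 37 °C. TNFα detected by AlphaScreen using anti-TNFα acceptor beads and streptavidin donor beads, each step 1 h in the dark at RT.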"}, "[4]": {"biological_target": "T2, Disintegrin and metalloproteinase domain-containing protein 17", "assay": "Inhibition of ADAM17 in human A549 cells assessed as effect on PMA-stimulated TGFalpha shedding up to 100 uM preincubated for 1 hr followed by PMA stimulation measured after 1 hr by ELISA", "format": "cell-based", "in_short": "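TGFα shedding from PMA-treated A549 cells tested up to 100 μM. Marimastat at 10 μM served as control, with a non-PMA-treated control included; soluble TGFα measured in the supernatant.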"}, "[5]": {"biological_target": "T3, Disintegrin and metalloproteinase domain-containing protein 10 (Homo sapiens, UniProt O14672)", "T3 sequence (O14672 whole entry)": "T1 sequence (whole entry)", "assay": "Inhibition of ADAM10 (unknown origin) preincubated for 30 mins followed by substrate addition measured every 30 mins for 2 hrs by fluorescence assay", "in_short": "as §1"}, "[6]": {"biological_target": "T2, Disintegrin and metalloproteinase domain-containing protein 17", "assay": "Inhibition of ADAM17 in human A549 cells assessed as inhibition of PMA-stimulated heregulin shedding at 40 uM incubated for 1 hr followed by PMA stimulation measured after 1 hr", "format": "cell-based", "in_short": "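Heregulin shedding in A549 cells, with all compounds tested at 40 μM.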"}, "[7]": {"biological_target": "T4, Matrix metalloproteinase-9 (Homo sapiens, UniProt P14780)", "T4 sequence (P14780 whole entry)": "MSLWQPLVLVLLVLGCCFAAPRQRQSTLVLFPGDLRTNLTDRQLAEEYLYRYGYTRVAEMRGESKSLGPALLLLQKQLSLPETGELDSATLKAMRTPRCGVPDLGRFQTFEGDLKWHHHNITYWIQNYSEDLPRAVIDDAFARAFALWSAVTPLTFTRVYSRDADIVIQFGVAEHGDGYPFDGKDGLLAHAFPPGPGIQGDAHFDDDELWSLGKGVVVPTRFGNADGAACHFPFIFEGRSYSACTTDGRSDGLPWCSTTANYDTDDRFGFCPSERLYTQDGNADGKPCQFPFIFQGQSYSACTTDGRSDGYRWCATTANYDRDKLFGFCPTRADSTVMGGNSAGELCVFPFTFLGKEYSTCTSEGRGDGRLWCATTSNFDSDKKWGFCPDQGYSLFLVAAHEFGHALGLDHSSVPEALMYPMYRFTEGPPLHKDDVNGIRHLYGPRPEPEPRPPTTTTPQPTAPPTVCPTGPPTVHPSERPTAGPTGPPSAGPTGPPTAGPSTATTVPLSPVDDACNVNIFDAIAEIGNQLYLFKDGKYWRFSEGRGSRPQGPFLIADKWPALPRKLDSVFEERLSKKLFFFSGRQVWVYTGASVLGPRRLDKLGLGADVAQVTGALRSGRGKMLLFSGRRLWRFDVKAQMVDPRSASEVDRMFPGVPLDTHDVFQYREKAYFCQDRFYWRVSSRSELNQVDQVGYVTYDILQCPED", "assay": "Inhibition of MMP9 (unknown origin) using Mca-KLPGL-Dnp-AR as substrate at 100 uM preincubated for 30 mins followed by substrate addition measured after 1 hr by fluorescence assay relative to control", "in_short": "(§3)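 Inhibitor as 10-point 1:3 dilutions from 300 μM, 30 min at RT. Substrate added from a 30 μM 3× solution. Single fluorescence read (ex 324/em 393 nm) after 1 h at RT.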"}, "[8]": {"biological_target": "T5, 72 kDa type IV collagenase (Homo sapiens, UniProt P08253)", "assay": "Inhibition of MMP2 (unknown origin) using Mca-KLPGL-Dnp-AR as substrate preincubated for 30 mins followed by substrate addition measured after 1 hr by fluorescence assay", "in_short": "as §3"}, "[9]": {"biological_target": "T2, Disintegrin and metalloproteinase domain-containing protein 17", "assay": "Inhibition of ADAM17 (unknown origin) preincubated for 30 mins followed by substrate addition measured every 30 mins for 2 hrs by fluorescence assay", "in_short": "as §1"}, "[10]": {"biological_target": "T4, Matrix metalloproteinase-9", "assay": "Inhibition of MMP9 (unknown origin) using Mca-KLPGL-Dnp-AR as substrate preincubated for 30 mins followed by substrate addition measured after 1 hr by fluorescence assay", "in_short": "as §3"}, "[11]": {"biological_target": "Matrix metalloproteinase-14 (Homo sapiens, UniProt P50281)", "assay": "Inhibition of MMP14 (unknown origin) using Mca-KLPGL-Dnp-AR as substrate preincubated for 30 mins followed by substrate addition measured after 1 hr by fluorescence assay", "in_short": "as §3"}, "[12]": {"biological_target": "T2, Disintegrin and metalloproteinase domain-containing protein 17", "assay": "Inhibition of ADAM17 in human THP1 cells assessed as inhibition of LPS-stimulated TNFalpha cleavage after 1 hr by AlphaScreen assay", "format": "cell-based, THP-1", "in_short": "as §2"}, "Neutrophil collagenase [13]": {"biological_target": "T6, Neutrophil collagenase (Homo sapiens, UniProt P22894)", "assay": "Inhibition of MMP8 (unknown origin) using Mca-KLPGL-Dnp-AR as substrate at 100 uM preincubated for 30 mins followed by substrate addition measured after 1 hr by fluorescence assay relative to control", "in_short": "as §3"}, "[14]": {"biological_target": "T1, Disintegrin and metalloproteinase domain-containing protein 10 (Homo sapiens)", "assay": "Inhibition of ADAM10 (unknown origin) at 100 uM preincubated for 30 mins followed by substrate addition measured every 30 mins for 2 hrs by fluorescence assay relative to control", "in_short": "as §1"}, "[15]": {"assay": "Cytotoxicity against CHOK1 cells assessed as inhibition of cell viability up to 33 uM after 72 hrs by CellTiter-Glo assay", "format": "cell-based, Cricetulus griseus", "details": "chinese hamster, cho-k1, 72 h"}, "[16]": {"biological_target": "T2, Disintegrin and metalloproteinase domain-containing protein 17", "assay": "Inhibition of ADAM17 in human EAhy926 cells assessed as inhibition of neprilysin shedding at 15 uM relative to control", "format": "cell-based"}, "[17]": {"biological_target": "T2, Disintegrin and metalloproteinase domain-containing protein 17", "assay": "Inhibition of ADAM17 in human SW480 cells assessed as inhibition of PMA-stimulated wild type PTK7 shedding at 25 to 100 uM after 16 hrs by Western blot analysis", "format": "cell-based", "in_short": "(§4)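 PTK7 shedding tested at 25, 50 and 100 μM in PMA-stimulated cells. HT1080 fibrosarcoma cells carried the L622D PTK7 mutant uncleavable by MT1-MMP; SW480 colorectal cells expressed wild-type PTK7 endogenously. Soluble PTK7 was detected.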"}, "[18]": {"biological_target": "T2, Disintegrin and metalloproteinase domain-containing protein 17", "assay": "Inhibition of ADAM17 in human HT1080 cells assessed as inhibition of PMA-stimulated PTK7 L622D mutant shedding at 25 to 100 uM after 16 hrs by Western blot analysis", "format": "cell-based", "details": "HT-1080", "in_short": "as §4"}, "[19]": {"biological_target": "T5, 72 kDa type IV collagenase", "assay": "Inhibition of MMP2 (unknown origin) using Mca-KLPGL-Dnp-AR as substrate at 100 uM preincubated for 30 mins followed by substrate addition measured after 1 hr by fluorescence assay relative to control", "in_short": "as §3"}, "Neutrophil collagenase [20]": {"biological_target": "T6, Neutrophil collagenase", "assay": "Inhibition of MMP8 (unknown origin) using Mca-KLPGL-Dnp-AR as substrate preincubated for 30 mins followed by substrate addition measured after 1 hr by fluorescence assay", "in_short": "as §3"}},
  "note": "pIC50: −log10 of the molar value. The source made the active and inactive calls. The rule behind the calls is not given here.",
  "data": [
    {"smiles": "CNC(=O)[C@@H](NC(=O)[C@H](CC(C)C)[C@H](O)C(=O)NO)C(C)(C)C", "values": [
      {"measurement": "inhibition", "setting": "[1]", "result": "Active"}
    ]},
    {"smiles": "CCC[C@H]1CNC(=O)C(=O)N1C[C@@H]1CCCN1C[C@@H](CC1CCCCC1)N1C[C@H](Cc2ccccc2)N(CCc2ccccc2)C(=O)C1=O", "values": [
      {"measurement": "Activity", "setting": "A549", "result": "Non-toxic"},
      {"measurement": "inhibition", "setting": "[2]", "result": 100, "unit": "%"},
      {"measurement": "inhibition", "setting": "[3]", "result": 60, "unit": "%"},
      {"measurement": "inhibition", "setting": "[4]", "result": 0, "unit": "%"},
      {"measurement": "pIC50", "setting": "[5]", "result": "< 4.00"},
      {"measurement": "inhibition", "setting": "[6]", "result": 28, "unit": "%"},
      {"measurement": "inhibition", "setting": "[7]", "result": 0, "unit": "%"},
      {"measurement": "pIC50", "setting": "[8]", "result": "< 4.00"},
      {"measurement": "pIC50", "setting": "[9]", "result": 5.37},
      {"measurement": "pIC50", "setting": "[10]", "result": "< 4.00"},
      {"measurement": "pIC50", "setting": "[11]", "result": "< 4.00"},
      {"measurement": "pIC50", "setting": "[12]", "result": 4.55},
      {"measurement": "inhibition", "setting": "Neutrophil collagenase [13]", "result": 0, "unit": "%"},
      {"measurement": "inhibition", "setting": "[14]", "result": 0, "unit": "%"},
      {"measurement": "Activity", "setting": "[15]", "result": "Non-toxic"},
      {"measurement": "inhibition", "setting": "[16]", "result": 38, "unit": "%"},
      {"measurement": "inhibition", "setting": "[17]", "result": 0, "unit": "%"},
      {"measurement": "inhibition", "setting": "[18]", "result": 0, "unit": "%"},
      {"measurement": "inhibition", "setting": "[19]", "result": 0, "unit": "%"},
      {"measurement": "pIC50", "setting": "Neutrophil collagenase [20]", "result": "< 4.00"}
    ]}
  ]
}
